In data set [1] the target is T1, Gonadotropin-releasing hormone receptor (Homo sapiens, UniProt P30968).
T1 sequence (P30968 whole entry): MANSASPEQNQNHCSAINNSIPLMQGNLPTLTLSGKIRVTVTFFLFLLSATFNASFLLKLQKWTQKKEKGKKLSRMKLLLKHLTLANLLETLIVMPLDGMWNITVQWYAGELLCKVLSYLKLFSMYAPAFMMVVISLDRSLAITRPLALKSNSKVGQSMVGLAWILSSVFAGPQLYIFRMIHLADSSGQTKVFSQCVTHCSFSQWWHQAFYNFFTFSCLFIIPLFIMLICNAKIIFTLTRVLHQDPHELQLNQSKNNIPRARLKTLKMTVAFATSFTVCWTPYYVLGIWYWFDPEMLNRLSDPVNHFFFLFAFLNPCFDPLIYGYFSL
Nature of the data set: In vitro functional antagonism via inhibition of GnRH-stimulated phosphatidylinositol (PI) hydrolysis in cloned Chinese hamster ovary (CHO) cells stably expressing the human GnRH receptor. The class given is cell-based. Put shortly: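 Functional antagonism read as inhibition of GnRH-stimulated phosphatidylinositol hydrolysis in cloned CHO cells stably expressing human GnRH receptor; IC50 reported in nM.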

For data set [2], the target named is T1, Gonadotropin-releasing hormone receptor. Description: Binding inhibition towards human pituitary gonadotropin-releasing hormone receptor using [125I]buserelin. Put shortly: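 Competition binding against the agonist radioligand [125I]buserelin at human pituitary GnRH receptor, run in the presence of 0.1% BSA; IC50 reported in nM.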
Data set [3] is described as follows: Oral bioavailability in rat. The class given is ADME, organism-based. The following applies: in vivo.
The nature of data set [4]: Oral bioavailability in dog. The class given is ADME, organism-based, Canis lupus familiaris. The following applies: in vivo.
A short description of data set [5]: Oral bioavailability in Rhesus monkey. The class given is ADME, organism-based, Macaca mulatta. The following applies: in vivo.

The IC50 is the concentration that inhibits the measured activity by half. `Cc1cc(C)cc(-c2[nH]c3ccc(C(C)(C)C(=O)N4CC5CCC4CC5)cc3c2[C@H](C)CNCCc2ccc(=O)n(C)c2)c1`: the figures for the IC50 in data set [1] and in data set [2] were 1.4 nM and 0.2 nM, respectively.
For `Cc1cc(C)cc(-c2[nH]c3ccc(C(C)(C)C(=O)N4CCC5(CC4)OCCO5)cc3c2[C@H](C)CNCCCCc2ccncc2)c1`, in that order: 66 nM and 0.6 nM.
In general, bioavailability refers to the share of a dose that reaches the circulation, judged against a reference dose that is usually intravenous. As to `Cc1cc(C)cc(-c2[nH]c3ccc(C(C)(C)C(=O)N4CC5CCC4CC5)cc3c2[C@H](C)CNCCCCc2ccncc2)c1`, the bioavailability in data set [3] turned out to be 14%; in data set [4] it was 7%. The IC50 in data set [1] came to 2.8 nM; in data set [2], 1 nM.
For the compound `Cc1cc(C)cc(-c2[nH]c3ccc(C(C)(C)C(=O)N4CCN(C(=O)OC(C)(C)C)CC4)cc3c2[C@H](C)CNCCCCc2ccncc2)c1`, the values for the IC50 in data set [1] and in data set [2] were 220 nM and 6.1 nM, respectively.
As to `COCn1cc(CCNC[C@@H](C)c2c(-c3cc(C)cc(C)c3)[nH]c3ccc(C(C)(C)C(=O)N4CC5CCC4CC5)cc23)ccc1=O`, the IC50 is 3.9 nM in data set [1] and 0.4 nM in data set [2].
Regarding `CCS(=O)(=O)N1CCN(C(=O)C(C)(C)c2ccc3[nH]c(-c4cc(C)cc(C)c4)c([C@H](C)CNCCCCc4ccncc4)c3c2)CC1`, the half-maximal inhibitory concentration (IC50) is 124 nM in data set [1] and 4.4 nM in data set [2].
The like results for `Cc1cc(C)cc(-c2[nH]c3ccc(C(C)(C)C(=O)N4C5CCCCC5C5CCCCC54)cc3c2[C@H](C)CNCCCCc2ccncc2)c1` (some centres undefined) were, in that order, 31 nM and 21 nM.
The like results for `Cc1cc(C)cc(-c2[nH]c3ccc(C(C)(C)C(=O)N4CC5CCC4CC5)cc3c2[C@H](C)CNCCc2cccn(C)c2=O)c1` were, in that order, 82 nM and 5.3 nM.
For `Cc1cc(C)cc(-c2[nH]c3ccc(C(C)(C)C(=O)N4CCC(C)(C)CC4)cc3c2[C@H](C)CNCCCCc2ccncc2)c1`, in that order: 39 nM and 1.3 nM.
In the case of `Cc1cc(C)cc(-c2[nH]c3ccc(C(C)(C)C(=O)N4CC5CCC4CC5)cc3c2[C@H](C)CNCCc2ccncc2)c1`, the bioavailability amounted to 21% in data set [5], 8% in data set [3] and 25% in data set [4]. Further, the concentration for half-maximal inhibition (IC50) in data set [1] is 7.2 nM; in data set [2] it was 0.6 nM.
Turning to `COc1ccc(CCNC[C@@H](C)c2c(-c3cc(C)cc(C)c3)[nH]c3ccc(C(C)(C)C(=O)N4CC5CCC4CC5)cc23)cn1`, the IC50 in data set [1] came out at 11 nM; in data set [2], 1 nM.
The like results for `Cc1cc(C)cc(-c2[nH]c3ccc(C(C)(C)C(=O)N4C[C@H]5CC[C@@H]4C5)cc3c2[C@H](C)CNCCCCc2ccncc2)c1` were, in that order, 4 nM and 1 nM.
For `Cc1cc(C)cc(-c2[nH]c3ccc(C(C)(C)C(=O)N4C[C@@H]5CC[C@H]4C5)cc3c2[C@H](C)CNCCCCc2ccncc2)c1`, in that order: 8.7 nM and 0.4 nM.
The like results for `Cc1cc(C)cc(-c2[nH]c3ccc(C(C)(C)C(=O)N4CC5CCC(CC5)C4)cc3c2[C@H](C)CNCCCCc2ccncc2)c1` were, in that order, 13 nM and 2.1 nM.
For `Cc1cc(C)cc(-c2[nH]c3ccc(C(C)(C)C(=O)N(CC(C)C)CC(C)C)cc3c2[C@H](C)CNCCCCc2ccncc2)c1`, the IC50 in data set [1] was 14 nM; in data set [2] it was 5.6 nM.
For the compound `Cc1cc(C)cc(-c2[nH]c3ccc(C(C)(C)C(=O)N4C[C@H]5CC[C@@H]4C5)cc3c2[C@H](C)CNCCc2ccncc2)c1`, the bioavailability in data set [4] came to 8.5%. In addition, the IC50 in data set [1] was 1.9 nM; in data set [2], 1.2 nM.
For the compound `Cc1cc(C)cc(-c2[nH]c3ccc(C(C)(C)C(=O)N4C5CCC4CC5)cc3c2[C@H](C)CNCCCCc2ccncc2)c1`, the IC50 is 5.7 nM in data set [1] and 0.7 nM in data set [2].
For the compound `Cc1cc(C)cc(-c2[nH]c3ccc(C(C)(C)C(=O)N4CCC5(CCCC5)CC4)cc3c2[C@H](C)CNCCCCc2ccncc2)c1`, the half-inhibitory concentration (IC50) is 93 nM in data set [1] and 2.7 nM in data set [2].
Turning to `Cc1cc(C)cc(-c2[nH]c3ccc(C(C)(C)C(=O)N4CC5CCC4CC5)cc3c2[C@H](C)CNCCc2cccnc2)c1`, the bioavailability in data set [4] turned out to be 12%. Further, the half-maximal inhibitory concentration (IC50) worked out at 2.6 nM in data set [1] and 0.6 nM in data set [2].
In data set [2], `Cc1cc(C)cc(-c2[nH]c3ccc(C(C)(C)C(=O)N4C5CCC4CC5)cc3c2CCNCCCCc2ccncc2)c1` displayed an IC50 of 1.4 nM.
Consider `Cc1cc(C)cc(-c2[nH]c3ccc(C(C)(C)C(=O)N4C[C@H]5CCCC[C@H]5C4)cc3c2[C@H](C)CNCCCCc2ccncc2)c1`, for which the IC50 stood at 66 nM in data set [1] and 1.4 nM in data set [2].
Turning to `Cc1cc(C)cc(-c2[nH]c3ccc(C(C)(C)C(=O)N4CC5CCC4CC5)cc3c2[C@H](C)CNCCC2CCC(=O)N(C)C2)c1` (some centres undefined), the results for the IC50 in data set [1] and in data set [2] were 8.2 nM and 0.4 nM, respectively.
For `Cc1cc(C)cc(-c2[nH]c3ccc(C(C)(C)C(=O)N4C5CCCC4CC5)cc3c2[C@H](C)CNCCCCc2ccncc2)c1`, in that order: 8.8 nM and 0.8 nM.
For `Cc1cc(C)cc(-c2[nH]c3ccc(C(C)(C)C(=O)N4CC5CCC4CC5)cc3c2[C@H](C)CNCCc2cc(C)c(=O)n(C)c2)c1`, the bioavailability in data set [5] was determined as 4%; in data set [4] it was 35%. Further, the IC50 is 4 nM in data set [1] and 0.6 nM in data set [2].
As to `Cc1cc(C)cc(-c2[nH]c3ccc(C(C)(C)C(=O)N4CC5CCC4CC5)cc3c2[C@H](C)CNCCc2ccc(O)nc2)c1`, the IC50 in data set [1] was determined as 1 nM; in data set [2], 0.3 nM.
For the compound `Cc1cc(C)cc(-c2[nH]c3ccc(C(C)(C)C(=O)N4CC5(C)CC4CC(C)(C)C5)cc3c2[C@H](C)CNCCCCc2ccncc2)c1` (some centres undefined), the IC50 in data set [1] amounted to 6.4 nM; in data set [2], 4.8 nM.
The like results for `Cc1cc(C)cc(-c2[nH]c3ccc(C(C)(C)C(=O)N4CC5CCCC4C5)cc3c2[C@H](C)CNCCCCc2ccncc2)c1` (some centres undefined) were, in that order, 6.8 nM and 4.8 nM.
As to `Cc1cc(C)cc(-c2[nH]c3ccc(C(C)(C)C(=O)N4CC(C)(C)C4)cc3c2[C@H](C)CNCCCCc2ccncc2)c1`, the figures for the 50% inhibitory concentration (IC50) in data set [1] and in data set [2] were 21 nM and 0.7 nM, respectively.
Regarding `Cc1cc(C)cc(-c2[nH]c3ccc(C(C)(C)C(=O)N4C5CCC4CC5)cc3c2[C@H](C)CNCCc2ccncc2)c1`, the figures for the bioavailability in data set [5], in data set [3] and in data set [4] were 6.4%, 23% and 14%, respectively. Further, the IC50 in data set [1] came to 7 nM; in data set [2], 0.8 nM.

These data come from ChEMBL document CHEMBL1133976, “Orally bioavailable, indole-based nonpeptide GnRH receptor antagonists with high potency and functional activity” (Bioorg Med Chem Lett, 2001).
